The target of one experiment is Histone deacetylase 1 (Homo sapiens, UniProt Q13547). Briefly: Inhibition of HDAC1 by fluorescent activity assay.
The next experiment relates to HCT-116. Briefly: Antiproliferative activity against human HCT116 cells by MTT assay. The experiment is classed as functional, cell-based. A general note: Formazan colour is commonly taken as a measure of viable cells.
Experiment [1] in a line: Antitumor activity against mouse EAC cells transplanted in Swiss albino mouse assessed as tumor weight inhibition in ascetic fluid at 0.2 mmol/kg, ip administered qd for 7 days measured on 8th day. The experiment is classed as functional. The note with it: Ehrlich, 168 h, read-out: GI. In outline:
(§1)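 Ehrlich ascites carcinoma cells (9 days old) were taken from a donor mouse into sterile isotonic saline and adjusted to 10 × 10⁶ cells/mL. Mice received 0.1 mL per 10 g ip on day 0. Compound in PBS pH 7.2 (0.1 mL/10 g) was given ip on days 1–7 at 24-h intervals; controls received vehicle only. On day 8, after 6 h fasting, peritoneal cells were counted and ascitic fluid weight was taken from body weight before and after fluid removal.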

Experiment [2] can be described thus: Antitumor activity against mouse EAC cells transplanted in Swiss albino mouse assessed as tumor cell inhibition in ascetic fluid at 0.2 mmol/kg, ip administered qd for 7 days measured on 8th day. The experiment is classed as functional. The conditions noted are these: Ehrlich, 168 h, read-out: GI. The gist of the method: as §1
Experiment [3] can be described thus: Antitumor activity against mouse EAC cells transplanted in Swiss albino mouse assessed as tumor weight inhibition in ascetic fluid at 1 mg/kg, ip administered qd for 7 days measured on 8th day. The note with it: Ehrlich, 168 h, route intraperitoneal, read-out: GI. The experiment is classed as functional. The gist of the method:
(§2)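 Swiss albino mice were inoculated ip on day 0 with 9-day-old Ehrlich ascites carcinoma cells from a donor mouse (10 × 10⁶ cells/mL in isotonic saline, 0.1 mL per 10 g). Mitomycin-C served as the standard at 1 mg/kg; controls received vehicle only. Mice were sacrificed on day 8 after 6 h without food and water. Peritoneal fluid cells were counted, and ascitic fluid weight came from body weight before and after draining the cavity.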

The nature of experiment [4]: Antitumor activity against mouse EAC cells transplanted in Swiss albino mouse assessed as tumor cell inhibition in ascetic fluid at 1 mg/kg, ip administered qd for 7 days measured on 8th day. The experiment is classed as functional. The note with it: Ehrlich, 168 h, route intraperitoneal, read-out: GI. In outline:
as §2

This note sets out measurements from ChEMBL document CHEMBL1833854, “2,5-Disubstituted-1,3,4-oxadiazoles/thiadiazole as surface recognition moiety: design and synthesis of novel hydroxamic acid based histone deacetylase inhibitors” (Bioorg Med Chem Lett, 2011).

SMILES strings stand for the structures.

Chain of Histone deacetylase 1 (Q13547 whole entry): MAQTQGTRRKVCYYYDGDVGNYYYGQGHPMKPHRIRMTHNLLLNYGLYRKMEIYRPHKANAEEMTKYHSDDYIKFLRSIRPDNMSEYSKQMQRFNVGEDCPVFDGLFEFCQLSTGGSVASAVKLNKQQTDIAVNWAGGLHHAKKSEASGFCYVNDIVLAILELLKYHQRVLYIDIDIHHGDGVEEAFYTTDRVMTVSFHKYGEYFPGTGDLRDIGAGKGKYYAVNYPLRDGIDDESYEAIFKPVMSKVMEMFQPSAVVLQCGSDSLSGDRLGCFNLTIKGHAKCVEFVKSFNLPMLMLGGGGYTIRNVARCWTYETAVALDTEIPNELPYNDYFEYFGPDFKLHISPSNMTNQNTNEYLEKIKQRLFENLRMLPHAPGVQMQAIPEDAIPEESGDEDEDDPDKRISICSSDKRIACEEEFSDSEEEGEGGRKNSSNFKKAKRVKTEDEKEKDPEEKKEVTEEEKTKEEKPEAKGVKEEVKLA

As usually defined, the IC50 is the concentration that gives 50% inhibition. A low value points to greater potency in that assay. Regarding `O=C(NO)c1cnc(Nc2nnc(-c3ccc(F)cc3)o2)nc1`, the values for the IC50 against Histone deacetylase 1 and with HCT-116 were 9 nM and 60 nM, respectively. The values for the inhibition in vivo at 200 µmol/kg in experiment [1] and in experiment [2] were 24.1% and 16.4%, respectively.

For the compound `CN(C)c1ccc(-c2nnc(Nc3ncc(C(=O)NO)cn3)o2)cc1`, the figures for the IC50 at Histone deacetylase 1 and in the experiment with HCT-116 were 9 nM and 200 nM, respectively. The inhibition in vivo at 200 µmol/kg in experiment [1] was 55.5%; in experiment [2], 56.8%.

Take `O=C(NO)c1cnc(Nc2nnc(-c3ccccc3)s2)nc1`: the IC50 against Histone deacetylase 1 amounted to 8 nM; with HCT-116 it was 80 nM. The inhibition in vivo at 200 µmol/kg in experiment [1] worked out at 14.2%; in experiment [2] it was 29.5%.

`O=C(NO)c1cnc(Nc2nnc(-c3ccc(Cl)cc3)s2)nc1`: the values for the concentration for half-maximal inhibition (IC50) at Histone deacetylase 1 and in the experiment on HCT-116 were 10 nM and 160 nM, respectively. Further, the inhibition in vivo at 200 µmol/kg in experiment [1] was 48.3%; in experiment [2], 32%.

On to `CN(C)c1ccc(-c2nnc(Nc3ncc(C(=O)NO)cn3)s2)cc1`, for which the figures for the IC50 on Histone deacetylase 1 and in the experiment on HCT-116 were 11 nM and 200 nM, respectively. The values for the inhibition in vivo at 200 µmol/kg in experiment [1] and in experiment [2] were 61.1% and 51.1%, respectively.

In the case of `CO[C@@]12[C@H](COC(N)=O)C3=C(C(=O)C(C)=C(N)C3=O)N1C[C@@H]1N[C@@H]12` [MITOMYCIN], the inhibition in vivo at 1 mg/kg in experiment [3] and in experiment [4] was 100% in each case.
